What was measured:
[1] = 5 min; cited from earlier work
[2] = MicroPET imaging, myocardial tissue time-activity curves; type: in vivo; conditions: male Sprague-Dawley rats
[3] = Biodistribution of [^18F]7 in rats after i.v. injection; type: in vivo, Sprague-Dawley rats; conditions: for Distribution, blood / Distribution, bone / Distribution, brain / Distribution, fat / Distribution, heart / Distribution, kidney / Distribution, liver / Distribution, lung / Distribution, muscle / Distribution, pancreas / Distribution, spleen: male Sprague-Dawley rats, mean ± SD
Summary of the method: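 Adult male Sprague-Dawley rats (170–250 g) under 2–3 % isoflurane/O2 received ~20–25 μCi/100 μL tracer (formulated in 3% HSA) via lateral tail vein. Killed at 5, 30, 60, 120 min, 4–8 rats per time; bone and fat taken only at 5 and 60 min (4 rats). Tissues weighed and gamma-counted alongside injectate standard dilution. Expressed as %ID/g, mean ± SD; Student's t-test.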

[4] = 5 min post-i.v. injection, rats

CCCCCCCCC([18F])CCCCC1CC1CC(=O)O (racemic) [[^18F]FCPHA, trans-9-(RS)-[^18F]fluoro-3,4-(RS,RS) methyleneheptadecanoic acid]
uptake in rat myocardium [1]: approximately 1.5 %ID/gram tissue

O=C(O)CCCCCCCCCCCCCCc1ccc(OCC[18F])cc1 [[^18F]7, 15-(4-(2-[^18F]fluoroethoxy)phenyl)pentadecanoic acid]
accumulation in bone on PET images [2]: no evidence of accumulation in bone
Ratio of activity heart:blood [3, 4]: 2.55
Ratio of activity heart:skeletal muscle [3, 4]: 8.3
Uptake in heart at 30 min as percentage of the 5 min activity ([3]; 30 min post injection vs 5 min, rats): 35%
Uptake in heart relative to blood ([3]; 120 min post injection, rats): approximately 1.4 fold
Distribution, blood ([3]; 5 min post i.v. injection): 0.76 ± 0.05 %ID/gram
Distribution, blood ([3]; 30 min post i.v. injection): 0.75 ± 0.06 %ID/gram
Distribution, blood ([3]; 60 min post i.v. injection): 0.56 ± 0.06 %ID/gram
Distribution, blood ([3]; 120 min post i.v. injection): 0.26 ± 0.06 %ID/gram
metabolic defluorination (bone activity) ([3]; bone activity between 5 and 60 min, rats): no significant metabolic defluorination
Distribution, bone ([3]; 5 min post i.v. injection): 0.28 ± 0.01 %ID/gram
Distribution, bone ([3]; 60 min post i.v. injection): 0.33 ± 0.06 %ID/gram
Distribution, brain ([3]; 5 min post i.v. injection): 0.11 ± 0.01 %ID/gram
Distribution, brain ([3]; 30 min post i.v. injection): 0.13 ± 0.01 %ID/gram
Distribution, brain ([3]; 60 min post i.v. injection): 0.10 ± 0.01 %ID/gram
Distribution, brain ([3]; 120 min post i.v. injection): 0.06 ± 0.01 %ID/gram
Distribution, fat ([3]; 5 min post i.v. injection): 0.14 ± 0.02 %ID/gram
Distribution, fat ([3]; 60 min post i.v. injection): 0.17 ± 0.01 %ID/gram
Increase of activity in fat ([3]; from 5 to 60 min, rats, P = 0.04): 20%
Distribution, heart ([3]; 5 min post i.v. injection): 2.00 ± 0.44 %ID/gram
Distribution, heart ([3]; 30 min post i.v. injection): 0.72 ± 0.10 %ID/gram
Distribution, heart ([3]; 60 min post i.v. injection): 0.86 ± 0.28 %ID/gram
Distribution, heart ([3]; 120 min post i.v. injection): 0.34 ± 0.04 %ID/gram
Distribution, kidney ([3]; 5 min post i.v. injection): 1.30 ± 0.09 %ID/gram
Distribution, kidney ([3]; 30 min post i.v. injection): 1.26 ± 0.08 %ID/gram
Distribution, kidney ([3]; 60 min post i.v. injection): 1.02 ± 0.15 %ID/gram
Distribution, kidney ([3]; 120 min post i.v. injection): 0.52 ± 0.07 %ID/gram
Distribution, liver ([3]; 5 min post i.v. injection): 2.71 ± 0.37 %ID/gram
Distribution, liver ([3]; 30 min post i.v. injection): 1.39 ± 0.09 %ID/gram
Distribution, liver ([3]; 60 min post i.v. injection): 0.81 ± 0.10 %ID/gram
Distribution, liver ([3]; 120 min post i.v. injection): 0.49 ± 0.07 %ID/gram
Distribution, lung ([3]; 5 min post i.v. injection): 1.26 ± 0.32 %ID/gram
Distribution, lung ([3]; 30 min post i.v. injection): 0.87 ± 0.06 %ID/gram
Distribution, lung ([3]; 60 min post i.v. injection): 0.95 ± 0.27 %ID/gram
Distribution, lung ([3]; 120 min post i.v. injection): 0.52 ± 0.06 %ID/gram
Distribution, muscle ([3]; 5 min post i.v. injection): 0.23 ± 0.03 %ID/gram
Distribution, muscle ([3]; 30 min post i.v. injection): 0.24 ± 0.04 %ID/gram
Distribution, muscle ([3]; 60 min post i.v. injection): 0.21 ± 0.02 %ID/gram
Distribution, muscle ([3]; 120 min post i.v. injection): 0.12 ± 0.01 %ID/gram
Distribution, pancreas ([3]; 5 min post i.v. injection): 0.73 ± 0.07 %ID/gram
Distribution, pancreas ([3]; 30 min post i.v. injection): 0.50 ± 0.03 %ID/gram
Distribution, pancreas ([3]; 60 min post i.v. injection): 0.42 ± 0.04 %ID/gram
Distribution, pancreas ([3]; 120 min post i.v. injection): 0.28 ± 0.02 %ID/gram
Distribution, spleen ([3]; 5 min post i.v. injection): 0.94 ± 0.05 %ID/gram
Distribution, spleen ([3]; 30 min post i.v. injection): 0.63 ± 0.07 %ID/gram
Distribution, spleen ([3]; 60 min post i.v. injection): 0.57 ± 0.11 %ID/gram
Distribution, spleen ([3]; 120 min post i.v. injection): 0.40 ± 0.06 %ID/gram

— article PMC3061239 (Bioconjugate chemistry, 2010)
